In ChEMBL document CHEMBL3875192, “Synthesis and binding monitoring of a new nanomolar PAMAM-based matrix metalloproteinases inhibitor (MMPIs)” (Bioorg Med Chem, 2017):
The source made the active and inactive calls. The rule behind the calls is not given here.

How the values were obtained:
[1] = molecular target: T1, Macrophage metalloelastase (Homo sapiens, UniProt P39900); experiment: Binding affinity to MMP-12 catalytic domain (unknown origin) assessed as hydrodynamic radius by dynamic light scattering method
Outline: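 Samples in glass tubes sat in a thermostatic cell filled with decahydronaphthalene for refractive-index matching. Cumulant fitting of the light-scattering data gave the diffusion coefficient of the complexes, and the average hydrodynamic radius came from the Stokes–Einstein relation assuming spherical particles.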
Target sequence in this assay (P39900 106-470 limits assumed): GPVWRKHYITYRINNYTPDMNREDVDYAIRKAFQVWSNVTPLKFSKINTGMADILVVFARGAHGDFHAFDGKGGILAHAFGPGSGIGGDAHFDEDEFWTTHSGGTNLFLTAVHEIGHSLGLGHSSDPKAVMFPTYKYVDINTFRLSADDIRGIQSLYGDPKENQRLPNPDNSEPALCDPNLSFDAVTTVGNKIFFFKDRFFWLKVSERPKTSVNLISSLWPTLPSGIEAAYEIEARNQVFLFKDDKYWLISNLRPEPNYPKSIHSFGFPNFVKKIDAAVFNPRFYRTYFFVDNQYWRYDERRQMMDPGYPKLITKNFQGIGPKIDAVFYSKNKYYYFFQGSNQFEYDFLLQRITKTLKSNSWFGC

[2] = molecular target: T2, Matrix metalloproteinase-9 (Homo sapiens, UniProt P14780); experiment: Inhibition of MMP-9 catalytic domain (unknown origin)
[3] = molecular target: T1, Macrophage metalloelastase; experiment: Inhibition of MMP-12 catalytic domain (unknown origin) assessed as inhibition of hydrolysis of Mca-Pro-Leu-Gly-Leu-Dpa-Ala-Arg-NH2 substrate by fluorimetric assay
Target sequence in this assay (P39900 whole entry, the tested form may be a part): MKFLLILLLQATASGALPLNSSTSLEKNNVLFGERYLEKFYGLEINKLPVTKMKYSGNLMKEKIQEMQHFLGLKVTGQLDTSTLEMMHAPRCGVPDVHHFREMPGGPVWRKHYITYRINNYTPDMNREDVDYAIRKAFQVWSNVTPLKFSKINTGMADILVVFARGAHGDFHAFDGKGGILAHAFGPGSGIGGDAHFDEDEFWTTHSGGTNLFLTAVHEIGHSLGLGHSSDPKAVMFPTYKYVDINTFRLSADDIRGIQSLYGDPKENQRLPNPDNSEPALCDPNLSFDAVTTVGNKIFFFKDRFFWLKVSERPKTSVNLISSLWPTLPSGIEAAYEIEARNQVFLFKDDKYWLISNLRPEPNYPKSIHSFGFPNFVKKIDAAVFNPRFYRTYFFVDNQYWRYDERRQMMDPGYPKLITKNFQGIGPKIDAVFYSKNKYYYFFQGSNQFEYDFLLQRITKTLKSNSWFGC

[4] = molecular target: 72 kDa type IV collagenase (Homo sapiens, UniProt P08253); experiment: Inhibition of MMP-2 (unknown origin) assessed as inhibition of hydrolysis of Mca-Pro-Leu-Gly-Leu-Dpa-Ala-Arg-NH2 substrate by fluorimetric assay
[5] = molecular target: T1, Macrophage metalloelastase; experiment: Binding affinity to 15N-enriched MMP-12 catalytic domain (unknown origin) at 0.2 mM by 2D 1H-15N HSQC NMR spectroscopy
Outline: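 Ligand was added from a DMSO-d₆ solution to a final 0.2 mM with 1% DMSO-d₆. Amide NH resonances were followed by sensitivity-enhanced 2D ¹H-¹⁵N HSQC, and spectral changes were the binding read-out.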
Target sequence in this assay (P39900 106-470 limits assumed): as the sequence (P39900 106-470 limits assumed) above

[6] = molecular target: T3, Matrilysin (Homo sapiens, UniProt P09237); experiment: Inhibition of MMP-7 (unknown origin) assessed as inhibition of hydrolysis of Mca-Pro-Leu-Gly-Leu-Dpa-Ala-Arg-NH2 substrate by fluorimetric assay
T3 sequence (P09237 whole entry): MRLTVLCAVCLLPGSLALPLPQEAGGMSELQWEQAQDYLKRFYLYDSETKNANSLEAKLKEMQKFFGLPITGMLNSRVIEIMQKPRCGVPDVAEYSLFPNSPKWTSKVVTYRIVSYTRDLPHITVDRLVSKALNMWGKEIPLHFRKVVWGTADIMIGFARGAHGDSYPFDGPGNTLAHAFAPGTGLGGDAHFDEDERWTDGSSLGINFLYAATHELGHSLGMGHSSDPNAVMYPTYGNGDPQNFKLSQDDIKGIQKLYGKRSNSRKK

[7] = molecular target: T2, Matrix metalloproteinase-9; experiment: Inhibition of human recombinant MMP-9 catalytic domain (112 to 445 residues) expressed in Escherichia coli assessed as inhibition of hydrolysis of Mca-Pro-Leu-Gly-Leu-Dpa-Ala-Arg-NH2 substrate by fluorimetric assay
Outline: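 Inhibition constant toward MMP-9 was determined fluorimetrically by monitoring hydrolysis of the quenched peptide substrate Mca-Pro-Leu-Gly-Leu-Dpa-Ala-Arg-NH₂.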

[8] = molecular target: T4, Interstitial collagenase (Homo sapiens, UniProt P03956); experiment: Inhibition of MMP-1 (unknown origin) assessed as inhibition of hydrolysis of Mca-Pro-Leu-Gly-Leu-Dpa-Ala-Arg-NH2 substrate by fluorimetric assay
T4 sequence (P03956 whole entry): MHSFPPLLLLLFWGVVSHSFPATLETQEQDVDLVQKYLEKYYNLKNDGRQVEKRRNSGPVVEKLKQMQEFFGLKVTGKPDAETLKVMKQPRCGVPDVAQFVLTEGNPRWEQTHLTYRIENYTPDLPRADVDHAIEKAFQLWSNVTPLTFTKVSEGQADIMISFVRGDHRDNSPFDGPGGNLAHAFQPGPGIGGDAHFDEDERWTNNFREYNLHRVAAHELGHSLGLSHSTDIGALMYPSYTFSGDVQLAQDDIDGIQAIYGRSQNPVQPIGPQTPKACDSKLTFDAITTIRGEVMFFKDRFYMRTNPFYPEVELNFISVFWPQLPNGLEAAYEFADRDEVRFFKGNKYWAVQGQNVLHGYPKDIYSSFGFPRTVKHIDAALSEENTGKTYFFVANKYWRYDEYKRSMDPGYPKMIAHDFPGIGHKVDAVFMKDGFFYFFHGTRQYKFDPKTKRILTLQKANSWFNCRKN

[9] = molecular target: Collagenase 3 (Homo sapiens, UniProt P45452); experiment: Inhibition of MMP-13 (unknown origin) assessed as inhibition of hydrolysis of Mca-Pro-Leu-Gly-Leu-Dpa-Ala-Arg-NH2 substrate by fluorimetric assay

T2 sequence (P14780 whole entry, the tested form may be a part): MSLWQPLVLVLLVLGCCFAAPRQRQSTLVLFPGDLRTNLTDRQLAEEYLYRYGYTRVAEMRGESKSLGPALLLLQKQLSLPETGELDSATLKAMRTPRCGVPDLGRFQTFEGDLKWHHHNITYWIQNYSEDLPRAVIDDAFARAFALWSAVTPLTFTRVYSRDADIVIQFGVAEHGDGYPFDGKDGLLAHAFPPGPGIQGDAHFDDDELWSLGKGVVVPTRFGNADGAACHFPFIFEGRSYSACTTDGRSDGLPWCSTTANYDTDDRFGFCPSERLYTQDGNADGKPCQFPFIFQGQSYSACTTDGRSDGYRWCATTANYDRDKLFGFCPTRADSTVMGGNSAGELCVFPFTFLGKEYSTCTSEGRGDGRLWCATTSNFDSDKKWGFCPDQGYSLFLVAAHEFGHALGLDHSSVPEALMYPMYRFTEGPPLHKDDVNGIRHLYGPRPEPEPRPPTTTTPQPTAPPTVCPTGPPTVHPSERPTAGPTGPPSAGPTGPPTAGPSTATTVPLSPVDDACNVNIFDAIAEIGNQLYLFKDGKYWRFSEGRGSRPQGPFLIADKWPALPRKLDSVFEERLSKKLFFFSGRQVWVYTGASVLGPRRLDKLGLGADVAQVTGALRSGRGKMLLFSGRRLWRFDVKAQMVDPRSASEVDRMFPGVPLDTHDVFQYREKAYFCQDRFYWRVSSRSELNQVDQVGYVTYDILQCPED
72 kDa type IV collagenase, sequence (P08253 whole entry, the tested form may be a part): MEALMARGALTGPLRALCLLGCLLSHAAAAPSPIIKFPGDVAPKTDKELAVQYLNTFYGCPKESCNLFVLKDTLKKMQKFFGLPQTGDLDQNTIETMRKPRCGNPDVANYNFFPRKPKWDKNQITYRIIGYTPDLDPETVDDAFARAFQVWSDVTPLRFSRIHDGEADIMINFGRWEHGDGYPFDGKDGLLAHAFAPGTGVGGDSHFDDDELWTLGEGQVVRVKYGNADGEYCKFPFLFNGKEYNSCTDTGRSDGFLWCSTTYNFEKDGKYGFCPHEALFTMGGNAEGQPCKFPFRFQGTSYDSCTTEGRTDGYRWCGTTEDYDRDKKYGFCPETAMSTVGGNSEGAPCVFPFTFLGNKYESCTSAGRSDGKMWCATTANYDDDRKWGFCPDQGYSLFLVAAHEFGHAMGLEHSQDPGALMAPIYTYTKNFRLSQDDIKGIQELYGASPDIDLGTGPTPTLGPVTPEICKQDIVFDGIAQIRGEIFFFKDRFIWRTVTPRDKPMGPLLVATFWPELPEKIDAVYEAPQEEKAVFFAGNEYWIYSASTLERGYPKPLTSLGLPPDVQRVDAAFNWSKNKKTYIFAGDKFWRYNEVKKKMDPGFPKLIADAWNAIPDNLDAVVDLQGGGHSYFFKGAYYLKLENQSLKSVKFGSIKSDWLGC

COc1ccc(S(=O)(=O)N(CC(=O)NO)CC(C)C)cc1
Activity [1]: 2.1 nm

COc1ccc(S(=O)(=O)N(CCNC(=O)CCCCC(=O)NCCNC(=O)CCN(CCNC(=O)OC(C)(C)C)CCC(=O)NCCNC(=O)CCCCC(=O)NCCN([C@H](CO)C(=O)NO)S(=O)(=O)c2ccc(OC)cc2)[C@H](CO)C(=O)NO)cc1
Ki [2]: 289 nM

COc1ccc(S(=O)(=O)N(CCCCCNC(=O)CCCCC(=O)NCCNC(=O)CCN(CCNC(=O)OC(C)(C)C)CCC(=O)NCCNC(=O)CCCCC(=O)NCCCCCN([C@H](CO)C(=O)NO)S(=O)(=O)c2ccc(OC)cc2)[C@H](CO)C(=O)NO)cc1
Ki [3]: 23 nM | Ki [4]: 15.9 nM | Activity [1]: 3 nm | Activity [5]: Active | Ki [6]: 3760 nM | Ki [7]: 18 nM | Ki [8]: 143 nM | Ki [9]: 57.5 nM
